# Measurements pooled from the literature.
# Each line is one published result; the experiments were not run side by side.
# RPS6KA4 N-terminal kinase domain: Ribosomal protein S6 kinase alpha-4, N-terminal kinase domain (RPS6KA4, Homo sapiens, UniProt O75676)
# RPS6KA4: Ribosomal protein S6 kinase alpha-4 (RPS6KA4, Homo sapiens, UniProt O75676)
# RPS6KA4 C-terminal kinase domain: Ribosomal protein S6 kinase alpha-4, C-terminal kinase domain (RPS6KA4, Homo sapiens, UniProt O75676)
Compound,target,read-out,mode,method,concentration,measurement,value
CCC(=O)N[C@H]1CC[C@@H](C(=O)N(C)c2ccc(-c3nc4ccccc4o3)cc2)C1,RPS6KA4 N-terminal kinase domain,cell-free assay,,competition with immobilised ligand,1 µM,remaining binding,100%
Cn1cncc1C1=CN(c2ncnc3[nH]cnc23)CCS1,RPS6KA4,enzyme activity,inhibitor,radiometric,2 µM,inhibition,75.5%
COc1cc2ncnc(Nc3ccc(Oc4ccccc4)c(C)c3C)c2cc1OC,RPS6KA4,enzyme activity,inhibitor,,1 µM,inhibition,-5%
CC(C)CC(=O)N1CCc2nc(-c3ccc(Br)cc3)nc(N(C)Cc3ccccc3)c2C1,RPS6KA4 N-terminal kinase domain,cell-free assay,,competition with immobilised ligand,0.1 µM,remaining binding,74%
CC(C)c1ccc(NC(=O)c2cccs2)c(-c2nc3ccccc3[nH]c2=O)c1,RPS6KA4,enzyme activity,inhibitor,,1 µM,activity vs control,96%
CCN(CC)CCNC(=O)c1c(C)[nH]c(/C=C2\C(=O)Nc3ccc(F)cc32)c1C,RPS6KA4,cell-free assay,,,0.5 µM,remaining signal,50.8%
Cc1cc(C)c(-n2ccn3nc(-c4cccnc4)cc23)cc1NC(=O)c1cc(C#N)cc(S(F)(F)(F)(F)F)c1,RPS6KA4 C-terminal kinase domain,cell-free assay,,competition with immobilised ligand,0.1 µM,remaining binding,79.3%
CC1CCCN1c1nccc(-c2cnn3ncccc23)n1 (stereo not shown),RPS6KA4 N-terminal kinase domain,binding,,competition with immobilised ligand,1 µM,remaining binding,99%
CCCS(=O)(=O)Nc1ccc(F)c(C(=O)c2c[nH]c3ncc(-c4ccc(Cl)cc4)cc23)c1F,RPS6KA4,enzyme activity,inhibitor,,1 µM,inhibition,< 10%
COc1cccc2c(NCc3ccccc3)nc(-n3c(N)nc4ccccc43)nc12,RPS6KA4 N-terminal kinase domain,target engagement in cells,inhibitor,chemoproteomics,20 mM,inhibition,7.3%
C[C@H]1CCN(c2nccc(-c3cnn4ncccc34)n2)C1,RPS6KA4 N-terminal kinase domain,binding,,competition with immobilised ligand,1 µM,remaining binding,93%
COc1cc(Cl)c(C(=O)N[C@@H](CN[C@H]2CC[C@@H](N)CC2)Cc2ccc(C#N)cc2)cc1-c1ccc(CN[C@H](C)c2ccc(C)cc2)o1,RPS6KA4,enzyme activity,inhibitor,,1 µM,remaining activity,77%
O=C(Nc1cccnn1)N1CC(C/C=C/c2cncc(Oc3ccc(C(F)(F)F)cn3)n2)C1,RPS6KA4 C-terminal kinase domain,cell-free assay,,competition with immobilised ligand,1 µM,remaining binding,92%
CN(C)c1nccc(-c2cnn3ncccc23)n1,RPS6KA4 N-terminal kinase domain,binding,,competition with immobilised ligand,1 µM,remaining binding,82%
Cc1cc(NC(=O)c2cccc3cc(-c4cccc5[nH]nc(N)c45)ccc23)ccc1F,RPS6KA4,enzyme activity,inhibitor,,0.1 µM,activity vs control,103%
CCS(=O)(=O)c1cc2cc(C[C@](O)(CC(C)(C)c3ccc(F)cc3C(N)=O)C(F)(F)F)[nH]c2cn1,RPS6KA4 C-terminal kinase domain,cell-free assay,,competition with immobilised ligand,1 µM,remaining binding,94%
CCCCNc1ncc2c(-c3ccc(F)cc3)nn(C[C@H]3CC[C@H](N)CC3)c2n1,RPS6KA4 N-terminal kinase domain,target engagement in cells,inhibitor,chemoproteomics,20 mM,inhibition,22%
CC(=O)C1=C(C)N(c2cccc(C(F)(F)F)c2)C(=O)N[C@@H]1c1ccc(C#N)nc1,RPS6KA4 C-terminal kinase domain,cell-free assay,,competition with immobilised ligand,1 µM,remaining binding,78.8%
Clc1ccc(Nc2nnc(Cc3ccncc3)c3ccccc23)cc1,RPS6KA4,cell-free assay,,,0.5 µM,remaining signal,98%
N[C@H]1CCN(c2nccc(-c3cnn4ncccc34)n2)C1,RPS6KA4 N-terminal kinase domain,binding,,competition with immobilised ligand,1 µM,remaining binding,91%
Nc1ncnc2occ(-c3ccc(NC(=O)Nc4cc(C(F)(F)F)ccc4F)cc3)c12,RPS6KA4 N-terminal kinase domain,cell-free assay,inhibitor,,20 µM,remaining signal,2.1%
O=C(Nc1cccnn1)N1CCC(=Cc2cccc(Oc3ccc(C(F)(F)F)cn3)c2)CC1,RPS6KA4 N-terminal kinase domain,cell-free assay,,competition with immobilised ligand,1 µM,remaining binding,98%
CN(c1nccc(-c2cnn3ncccc23)n1)C1CC1,RPS6KA4 N-terminal kinase domain,binding,,competition with immobilised ligand,1 µM,remaining binding,100%
O=C(Nc1cnn(-c2csc(C(=O)NC3COC3)c2)c1)Nc1c(F)cccc1Cl,RPS6KA4,enzyme activity,inhibitor,,5 µM,remaining activity,99.8%
Cc1nc(C2CCN(C(=O)c3ccc(OC(F)(F)F)cc3N)CC2)c2ncc(N3CCN(C)CC3)cc2n1,RPS6KA4 N-terminal kinase domain,cell-free assay,,competition with immobilised ligand,1 µM,remaining binding,100%
Cc1ccc(C(=O)NCc2ccsc2)cc1C#Cc1cn(C(C)C)c2ncnc(N)c12,RPS6KA4,enzyme activity,inhibitor,,1 µM,activity vs control,107%
COc1cc2c(N3CCN(C(=O)Nc4ccc(OC(C)C)cc4)CC3)ncnc2cc1OCCCN1CCCCC1,RPS6KA4,cell-free assay,,,0.5 µM,remaining signal,120%
O=C(Nc1cnn(-c2csc(C(=O)NC3COC3)c2)c1)Nc1ccccc1Cl,RPS6KA4,enzyme activity,inhibitor,,5 µM,remaining activity,90.7%
CC(C)(C)c1nc(-c2cccc(NS(=O)(=O)c3c(F)cccc3F)c2F)c(-c2ccnc(N)n2)s1,RPS6KA4,enzyme activity,inhibitor,radiometric,1 µM,remaining activity,86%
N#CCCc1ccc2c(c1)-c1[nH]c3ccc([N+](=O)[O-])cc3c1CC(=O)N2,RPS6KA4,cell-free assay,,,0.5 µM,remaining signal,85.8%
Cc1cnc(NC2CCOCC2)nc1-n1cnc(C(=O)NC(CN)c2cc(F)cc(Cl)c2)c1 (stereo not shown),RPS6KA4,enzyme activity,inhibitor,radiometric,1 µM,remaining activity,80%
